Where “and” joins values, the source holds several entries; their conditions need not be identical. Equal entries are not always repeated.
Assays:
[1] = molecular target: Sodium-dependent serotonin transporter; assay: Inhibition of [3H]- citalopram binding to serotonin transporter of Cynomolgus monkey caudate-putamen; format: tissue-based
Procedure, shortened: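 Caudate-putamen membranes (washed in 50 mM Tris-HCl pH 7.4, 3800g spins) incubated at 4 mg original wet tissue/mL with 1 nM [3H]citalopram and 7–14 competitor concentrations in 50 mM Tris-HCl/100 mM NaCl pH 7.4, 2 h at 0–4 °C. Filtered on polyethylenimine-soaked GF/B filters, scintillation counting. Nonspecific binding defined with 1 μM fluoxetine. IC50 computed by EBDA; independent experiments in triplicate.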

[2] = molecular target: Sodium-dependent dopamine transporter (Macaca fascicularis, UniProt Q9GJT6); assay: Inhibition of [3H]WIN-35428 binding to dopamine transporter using of Cynomolgus monkey caudate-putamen; format: tissue-based
Sequence of Sodium-dependent dopamine transporter (Q9GJT6 whole entry): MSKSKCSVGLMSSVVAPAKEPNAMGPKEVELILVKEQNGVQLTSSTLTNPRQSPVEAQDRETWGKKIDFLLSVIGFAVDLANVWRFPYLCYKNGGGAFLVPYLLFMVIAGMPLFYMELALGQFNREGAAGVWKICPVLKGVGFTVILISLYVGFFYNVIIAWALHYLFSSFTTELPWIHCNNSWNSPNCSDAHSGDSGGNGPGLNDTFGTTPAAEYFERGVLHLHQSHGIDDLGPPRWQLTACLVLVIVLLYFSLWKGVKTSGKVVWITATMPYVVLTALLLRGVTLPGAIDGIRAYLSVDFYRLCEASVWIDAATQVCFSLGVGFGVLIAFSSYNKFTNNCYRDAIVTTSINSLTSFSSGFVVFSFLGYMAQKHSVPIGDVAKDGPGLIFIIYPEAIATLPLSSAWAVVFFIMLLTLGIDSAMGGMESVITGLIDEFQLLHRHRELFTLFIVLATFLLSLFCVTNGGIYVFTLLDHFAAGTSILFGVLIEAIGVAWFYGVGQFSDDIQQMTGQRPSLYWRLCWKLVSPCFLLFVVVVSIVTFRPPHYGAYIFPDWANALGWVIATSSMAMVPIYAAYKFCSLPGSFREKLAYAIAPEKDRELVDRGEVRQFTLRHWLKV
Procedure, shortened: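 Caudate-putamen membranes (washed in 50 mM Tris-HCl pH 7.4, 3800g spins) incubated at 4 mg original wet tissue/mL with 0.3 nM [3H]WIN35,428 and 7–14 competitor concentrations in 50 mM Tris-HCl/100 mM NaCl pH 7.4, 2 h at 0–4 °C. Filtered on BSA-soaked GF/B filters, scintillation counting. Nonspecific binding defined with 30 μM (–)-cocaine. IC50 computed by EBDA; independent experiments in triplicate.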

Macaca fascicularis = species on record: Macaca fascicularis; assay: Relative affinity for dopamine and serotonin transporters

## COC(=O)[C@@H]1C2CCC(C[C@@H]1OC(c1ccc(F)cc1)c1ccc(F)cc1)N2Cc1ccccc1 (stereo not given in full)
[1]
  IC50: 4970 nM

## COC(=O)C1C(c2ccc(F)cc2)CC2CCC1N2CCCCCc1ccccc1 (stereo not given)
[2]
  IC50: 3.4 nM
[1]
  IC50: 49.9 nM
Macaca fascicularis
  Ratio: 15

## COC(=O)[C@@H]1C2CCC(C[C@@H]1OC(c1ccc(F)cc1)c1ccc(F)cc1)N2CCCCCc1ccccc1 (stereo not given in full)
[1]
  IC50: 550 nM
Macaca fascicularis
  Ratio: 6

## [N-[2-[(3'-N'-PROPYL-3''ALPHA-(BIS(4-FLUORORPHENYL)METHOXY)TROPANE-2''BETA-CARBOXYLIC ACID METHYL ESTER)(2-MERCAPTOETHYL)AMINO]ACETYL]-2-AMINOETHANETHIOLATO]RHENIUM(V) OXIDE (DIASTEREOMERIC MIX) [listing 1 of 2 here]
[2]
  IC50: 482 nM and 616 nM and 343 nM

## [N-[2-[(3'-N'-PROPYL-3''ALPHA-(BIS(4-FLUORORPHENYL)METHOXY)TROPANE-2''BETA-CARBOXYLIC ACID METHYL ESTER)(2-MERCAPTOETHYL)AMINO]ACETYL]-2-AMINOETHANETHIOLATO]RHENIUM(V) OXIDE (DIASTEREOMERIC MIX) [listing 2 of 2 here]
Macaca fascicularis
  Ratio: 90

## COC(=O)[C@@H]1C2CCC(C[C@@H]1OC(c1ccc(F)cc1)c1ccc(F)cc1)N2CCCc1ccccc1 (stereo not given in full)
[1]
  IC50: 19.7 nM

## COC(=O)C1C(c2ccc(F)cc2)CC2CCC1N2Cc1ccccc1 (stereo not given)
[2]
  IC50: 58.9 nM
[1]
  IC50: 1070 nM
Macaca fascicularis
  Ratio: 18

## COC(=O)C1C(c2ccc(F)cc2)CC2CCC1N2CCCc1ccccc1 (stereo not given)
[2]
  IC50: 1.4 nM
[1]
  IC50: 133 nM
Macaca fascicularis
  Ratio: 95

From ChEMBL document CHEMBL1130345, “A technetium-99m SPECT imaging agent which targets the dopamine transporter in primate brain” (J Med Chem, 1997)
